Results from ChEMBL document CHEMBL1124645, “Minimum-structure enkephalin analogues incorporating L-tyrosine, D(or L)-phenylalanine, and a diamine spacer” (J Med Chem, 1989).

Columns and labels:
[1] = species on record: Cavia porcellus; assay: Ability to display a naloxone-reversible inhibition of electrically induced contractions in GPI by Morphine at 0.5 uM; type: functional
[2] = species on record: Cavia porcellus; assay: Ability to display a naloxone-reversible inhibition of electrically induced contractions in GPI in the presence of 1.0 uM bestatin at concentration 10 e-6 M; type: functional
[3] = species on record: Cavia porcellus; assay: Percentage inhibition of compound against morphine at 10 e-7 M in guinea pig ileum tissue; type: functional
How it was run: (§1)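 Hartley male guinea pigs (400–450 g); 3–4-cm segments of terminal ileum in a 3.5-mL Krebs bath at 37 ± 0.5 °C, gassed with 95% O2-5% CO2. […] Each was tested at least twice per preparation. Results are the average of at least three ilea from different animals.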

[4] = species on record: Cavia porcellus; assay: Inhibitory activity in guinea pig ileum tissue in the absence and presence of 10 nM naloxone; type: functional
[5] = species on record: Cavia porcellus; assay: Ability to display a naloxone-reversible inhibition of electrically induced contractions in GPI by Morphine at 0.1 uM; type: functional; how it was run: as §1
[6] = species on record: Cavia porcellus; assay: Ability to display a naloxone-reversible inhibition of electrically induced contractions in GPI in the presence of 1 uM bestatin at concentration 2 uM

N[C@@H](Cc1ccccc1)C(=O)NCCNC(=O)[C@@H](N)Cc1ccc(O)cc1
Inhibition [1]: 49.5%
Inhibition [2]: 12%

N[C@H](Cc1ccccc1)C(=O)NCCNC(=O)[C@@H](N)Cc1ccc(O)cc1
Inhibition [2]: 8%
inhibition at 0.1 µM [3]: 49.5%

CC(=O)N[C@H](Cc1ccccc1)C(=O)NCCNC(=O)C(N)Cc1ccc(O)cc1 (some centres not stated)
Inhibition [2]: 89.5%
inhibition at 0.1 µM [3]: 40%
Ke [4]: 4 nM
Relative potency [5]: 1.6

CC(=O)N[C@H](Cc1ccccc1)C(=O)NCC(C)(C)NC(=O)C(N)Cc1ccc(O)cc1 (some centres not stated)
Inhibition [2]: 91.5%
inhibition at 0.1 µM [3]: 43.5%
Ke [4]: 4.2 nM
Relative potency [5]: 21.2

CC(=O)N[C@H](Cc1ccccc1)C(=O)NC(C)(C)CNC(=O)C(N)Cc1ccc(O)cc1 (some centres not stated)
Inhibition [2]: 42.5%
inhibition at 0.1 µM [3]: 40%
Relative potency [5]: 0.27

CC(=O)N[C@H](Cc1ccccc1)C(=O)NCCC(C)(C)NC(=O)C(N)Cc1ccc(O)cc1 (some centres not stated)
Inhibition [2]: 53%
Ke [4]: 3.3 nM
Inhibition [5]: 40%
Relative potency [5]: 0.22

CC(=O)N[C@H](Cc1ccccc1)C(=O)NCCCNC(=O)C(N)Cc1ccc(O)cc1 (some centres not stated)
Inhibition [2]: 29.5%
Ke [4]: 4.4 nM
Inhibition [5]: 47%
Relative potency [5]: 0.0077

CC(=O)NC(Cc1ccccc1)C(=O)NC(C)(C)CNC(=O)C(N)Cc1ccc(O)cc1 (stereo in doubt)
Inhibition [2]: 16.3%
inhibition at 0.1 µM [3]: 47%

CC(=O)NC(Cc1ccccc1)C(=O)NCC(C)(C)NC(=O)C(N)Cc1ccc(O)cc1 (stereo in doubt)
Inhibition [2]: 79.3%
inhibition at 0.1 µM [3]: 47%
Ke [4]: 1.4 nM
Relative potency [5]: 10

CC(=O)NC(Cc1ccccc1)C(=O)NCCC(C)(C)NC(=O)C(N)Cc1ccc(O)cc1 (stereo in doubt)
Inhibition [2]: 50.5%
Ke [4]: 2.1 nM
Inhibition [5]: 47%
Relative potency [5]: 0.052

CC(=O)NC(Cc1ccccc1)C(=O)NCCNC(=O)C(N)Cc1ccc(O)cc1 (stereo in doubt)
Inhibition [2]: 10%
inhibition at 0.1 µM [3]: 49.5%

CC(=O)NC(Cc1ccccc1)C(=O)NCCCNC(=O)C(N)Cc1ccc(O)cc1 (stereo in doubt)
Inhibition [6]: 8%
Inhibition [2]: 5%
